The source of these data is publication PMC6863147 (Clinical cancer research : an official journal of the …, 2019).

The test system of data set [1] is recurrent RB-positive glioblastoma. Conditions: 22 patients; cited from earlier work.
Data set [2] relates to apoptotic marker cleaved caspase-3. The data set can be described thus: tumor pharmacodynamics, cleaved caspase-3 immunohistochemistry. It is filed as in vivo, human. The following applies: P = 0.19. Summed up:
(§1)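 Patients took 900 mg/d oral for 5 days, with resection 2, 8 or 24 h after the last dose. Surgical FFPE tissue and matched archival tissue from the initial resection were stained together on an automated platform, with positive and no-primary controls. Antibodies: pRB 1:400, pFOXM1 1:200, MIB-1 1:100, cleaved caspase-3 1:300. Nuclear % positive cells were compared by paired t-test on log values (two-sided 5%), also after normalising to the untreated historical-control median, overall and per arm.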

For data set [3], the system named is phosphorylation of FOXM1 (pFOXM1). Kind of data set: tumor pharmacodynamics, pFOXM1 immunohistochemistry. It is filed as in vivo, human. Conditions: P = 0.142, primarily at 8-hour postdose. In outline:
as §1

Data set [4] deals with proliferative marker MIB-1. Kind of data set: tumor pharmacodynamics, MIB-1 immunohistochemistry. It is filed as in vivo, human. Conditions: vs archival tissue, P = 0.039. Summed up:
as §1

Data set [5] is described as follows: plasma pharmacokinetics in recurrent glioblastoma patients. The class given is in vivo, human. Summed up: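 Patients took 900 mg oral daily. Blood was drawn before dosing and 0.5, 1, 2, 4, 6, 8 and 24 h after the fourth dose. Plasma was held at −80 °C. Totals were measured by validated LC-MS/MS, and unbound levels as total × fraction unbound (equilibrium dialysis). Noncompartmental analysis gave Cmax, Tmax, AUCτ and CL/F (dose/AUCτ), summarised as mean, median, range and coefficient of variation.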

Data set [6] can be described thus: safety and tolerability in glioblastoma patients. The following applies: human, in vivo.
Data set [7] concerns recurrent glioblastoma. Kind of data set: pharmacokinetic/pharmacodynamic-guided expansion cohort, clinical response. The class given is in vivo, human.
Data set [8] is classed as in vivo, human.
For data set [9], the system named is phosphorylation of RB (pRB). Kind of data set: tumor pharmacodynamics, pRB immunohistochemistry. It is filed as in vivo, human. In outline: as §1
The test system of data set [10] is pS6. Kind of data set: longitudinal tissue analysis, pS6 immunohistochemistry. The class given is in vivo, human. Conditions: 3 patients. In outline: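 Samples were from expansion-cohort patients (600 mg daily, 21 days on/7 off) re-resected at recurrence. Enhancing tumor was collected. Archival, Phase 0 surgical and post-treatment FFPE tissue was immunostained on an automated platform (anti-pS6 1:100). The software nuclear function quantified % positive cells.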

For data set [11], the system named is p4EBP1. The data set can be described thus: longitudinal tissue analysis, p4EBP1 immunohistochemistry. The class given is in vivo, human. Conditions: 3 patients.
The test system of data set [12] is CDK4/6. The following applies: read-out: in vitro IC50 for inhibition of CDK4/6 kinase activity; cited from earlier work.
Setting [13] is: 2 to 24 hours after fifth 900 mg dose.
Setting [14] is: human, non-enhancing tumor region, oral, 900 mg.

Where “and” joins values, the source holds several entries; their conditions need not be identical. Equal values may be shown once.

As for `CC(=O)c1c(C)c2cnc(Nc3ccc(N4CCNCC4)cn3)nc2n(C2CCCC2)c1=O` [Palbociclib], the “clinical efficacy in terms of prolonging PFS” value in data set [1] is “limited clinical efficacy”.

In the case of `CN(C)C(=O)c1cc2cnc(Nc3ccc(N4CCNCC4)cn3)nc2n1C1CCCC1` [ribociclib, Ribociclib], in data set [2], the “cleaved caspase-3 change after Phase 0 exposure” value was “trended towards a concomitant increase”. Further, the “pFOXM1 levels after normalization with historical control samples” value in data set [3] is “downward trend”. Further, in data set [4], the “MIB-1 change after Phase 0 exposure” value was “significantly reduced”. This molecule also showed a half-life in [5] (human, plasma, po, 900 mg) of 13.5 h. Further, the “coefficient variation in drug exposure (Cmax, Ctrough, AUC0-24h)” value in [5] (inter-individual, among 12 patients) is given as “about 50%”. Besides, in data set [5] (steady-state, 900 mg daily), the “fluctuation of unbound plasma concentration, trough to peak” value is on record as 3.4 fold; the “unbound plasma concentration, mean peak level” value was determined as 440 nM; the “unbound plasma concentration, mean trough level” value is 130 nM. In data set [6], this molecule gave a maximum tolerated dose of 900 mg daily. Also, in data set [7] (6 of 8 patients with histologically evident recurrence), the “Phase 0 responders based on pharmacokinetic and pharmacodynamic results” value is 75%. For the same molecule, in [7] (expansion cohort, 6 patients), the PFS6 amounted to 16.7% and the “median OS” value turned out to be 7.8 months. For the same molecule, the “median PFS” value in data set [7] (expansion cohort, 6 patients, 600 mg daily 21 days on/7 days off) amounted to 9.7 weeks. Besides, the “clinical efficacy of monotherapy” value in data set [7] (recurrent glioblastoma) is recorded as “limited clinical efficacy”. Further, in data set [8] (setting [13]), the “mean unbound concentration in enhancing tumor region” value was 2.152 µmol/kg and 2.152 ± 1.559 µmol/kg; the “mean unbound concentration in non-enhancing tumor region” value is 0.560 µmol/kg and 0.560 ± 0.364 µmol/kg. In addition, in data set [8] (setting [14]), the concentration at 2 h came to 510 nM, the concentration at 8 h was 600 nM and the concentration at 24 h turned out to be 350 nM. The “patients with > 20% decrease in pRB levels” value in data set [9] (9 of 12 Phase 0 patients, vs matched archival tissue) amounted to 75%. Besides, in data set [9] (12 treated patients, 900 mg/d for 5 days), the “average decrease in pRB levels” value is 50%. For the same molecule, the pRB positive cells in data set [9] (Phase 0 operation specimens, 3 re-resected patients) is 7.4%. Also, the pRB positive cells in data set [9] (post-treatment (recurrence after monotherapy), 3 patients) turned out to be 19.96%. This molecule showed a pS6 positive cells in data set [10] (matched Phase 0 samples) of 21.3%. Further, in [10] (post-treatment specimens), the pS6 positive cells is on record as 36.7%. Besides, the p4EBP1 positive cells in [11] (matched Phase 0 samples) worked out at 2.8%. This molecule also showed a p4EBP1 positive cells in [11] (post-treatment specimens) of 31.2%. The IC50 in [12] was 0.04 µM.
